# Bioassay records: PubChem BioAssay, several laboratories
# Sampled rows, rich in hits. Any-hit rate of the full collection: about 2.2%.
# NF-kB expr up: compounds increasing NF-kB expression in human neuronal cells | NF-kB reporter expression; active compounds read high | fold change at 12.5 µM | 1.6% of 190,000 active | AID 1239; in the data active = fold change above about 3.3
# APP 5'UTR act: activates APP 5'UTR luciferase reporter; SH-SY5Y APP 5'UTR luciferase reporter, luminescence; zero percent = DMSO vehicle wells; activation, % at 2 µM; 1% of 190,000 active;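 active = activation above a set limit, based on mean plus 3 SD of controls, cut at about 140% in these data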
# FLuc stim CS: affects firefly luciferase, flagging false hits in luciferase stimulation screens; ATPlite luciferase biochemical, luminescence, 10 min; 0 = ATP-free wells, 1 = DMSO control; 200,000 tested, under 10 active; activation factor at 10 µM; P08659;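 active = luciferase activation factor, scaled between plate controls, of at least 2 with compound at 10 µM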
# Target sequence (P08659 whole entry, looked up): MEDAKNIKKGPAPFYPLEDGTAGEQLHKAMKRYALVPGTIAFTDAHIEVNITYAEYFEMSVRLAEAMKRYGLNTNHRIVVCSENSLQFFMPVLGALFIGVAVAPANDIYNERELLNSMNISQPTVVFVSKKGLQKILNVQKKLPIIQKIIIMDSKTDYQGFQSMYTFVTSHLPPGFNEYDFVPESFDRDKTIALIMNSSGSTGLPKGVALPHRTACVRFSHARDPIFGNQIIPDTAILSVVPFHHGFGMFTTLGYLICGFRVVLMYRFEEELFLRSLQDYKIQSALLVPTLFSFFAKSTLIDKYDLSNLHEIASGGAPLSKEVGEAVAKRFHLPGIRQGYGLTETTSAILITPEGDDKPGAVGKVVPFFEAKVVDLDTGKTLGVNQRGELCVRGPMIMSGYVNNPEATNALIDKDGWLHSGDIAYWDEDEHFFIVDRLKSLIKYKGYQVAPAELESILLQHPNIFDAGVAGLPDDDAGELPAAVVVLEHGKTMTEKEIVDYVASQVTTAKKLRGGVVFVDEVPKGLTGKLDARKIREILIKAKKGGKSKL
#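 Assay system: Luciferase/luciferin detection reagent, cell-free biochemical luciferase assay / Read-out: luciferase activation / Benchmarks: No-ATP low control, compound-free enzyme-plus-ATP high control / Medium: PBS buffer for ATP / Detection: luminescence measurement of luciferase light output / Schedule: 10 min at ambient temperature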
# PPC-1+TRAIL kill: PPC-1 cancer cell killing with TRAIL present | AID 1443 | cell killing (% activity), % at 4 µM or 5 µM | PPC-1 cells + TRAIL, ATPLite viability luminescence | 0.41% of 220,000 active;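 active = cell killing above 50% in the first pass at 4 µM, then a duplicate retest at 5 µM averaging 50% or more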;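 note: plate controls were cells with TRAIL plus DMSO for no effect and medium-only wells lacking cells for full effect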
# FLuc inhib CS: counter-screen for luciferase assay inhibitors: firefly luciferase inhibition; P08659; 1.5% of 200,000 active; inhibition, % at 10 µM; ATPLite firefly luciferase biochemical luminescence, 10 min;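 active = inhibition above about 50% when tested at 10 µM, limit read from the data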
# TRAIL sens C8: caspase-8 TRAIL sensitization | AID 624354 | NB7+C8 cells + TRAIL, ATPlite viability luminescence | inhibition (viability loss, TRAIL sensitization), % at 10 µM | 1% of 360,000 active;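 active = compounds causing at least 50% loss of cell viability in the single-dose screen, relative to plate controls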
# * hit, by the source's call; / = no result given.
SMILES,NF-kB expr up,APP 5'UTR act,FLuc stim CS,PPC-1+TRAIL kill,FLuc inhib CS,TRAIL sens C8
Cc1noc(NS(=O)(=O)c2ccc(NC(=O)NC(C)(C(F)(F)F)C(F)(F)F)cc2)c1C,/,/,/,/,/,7
Nc1[nH]ncc1-c1ccccc1,1.1,5,1.1,-10,-6,-2
Cc1cc(C)nc(NC(=O)/C=C/c2ccccc2Cl)c1,3.2,110,0.7,15,29,33
O=C1OCCC1Sc1nnc(-c2ccc3c(c2)OCO3)o1 (stereo unspecified),0.5,-11,0.4,16,60*,14
CCN(c1ccccc1)S(=O)(=O)c1ccc(N2CCN(c3ccc(O)cc3)CC2)nc1,/,/,/,/,/,-1
Cc1nn2cc(-c3ccc(Cl)cc3)cnc2c1Cl,3.4*,155*,1,-3,3,-21
Cn1c(/N=C/c2cccs2)nc2ccccc21,0.59,-2,0.3,31,74*,2
COc1ccc(N2C(=S)NC3N2C(=S)NC3(C)c2ccccc2)cc1 (stereo unspecified),6.7*,55,1,11,-2,5
COc1ccccc1NC(=O)c1c(C)nc2ccccc2c1C(=O)O,/,/,/,4,/,14
COc1cc2c(C(=O)N3CCN(c4cccc(Cl)c4)CC3)cn(CC(C)C)c(=O)c2cc1OC,0.46,6,1,9,-4,8
Cc1cc(NC(=O)Nc2ccccc2F)ccc1Br,6.7*,213*,0.7,-16,29,31
N#C/C(=C\c1ccc(N2CCCCC2)o1)C(=O)Nc1cccc(Br)c1,1.1,170*,0.9,16,12,18
CCOC1=C2[C@@H](CN(S(=O)(=O)c3ccc(C)cc3)[C@H]2c2cccs2)[C@H]2C(=O)N(c3ccccc3)C(=O)[C@H]2C1,/,/,/,/,/,-12
c1ccc(-c2nc(-c3ccncc3)no2)cc1,2.2,103,0.7,-11,27,-2
Cc1cc(=O)oc2cc(OCC(=O)N3CCN(C(=O)C4COc5ccccc5O4)CC3)c(Cl)cc12 (stereo unspecified),/,/,/,/,/,-5
Nc1nn2cc(-c3ccc(Br)cc3)nc2c2ccccc12,/,/,/,40,/,51*
COc1ccc(C(=O)N/N=C/c2cccnc2)cc1,/,/,/,/,/,52*
CCSc1ccccc1C(=O)Nc1cc(C)on1,1.4,-4,1.1,-12,-5,6
Cc1cccc(C)c1NC(=O)CNC(=O)c1cn(-c2ccccc2)nc1-c1ccccc1,/,/,/,/,/,8
O=C(Nc1ccc2ccccc2c1)c1cccc(F)c1,/,/,/,10,/,16
Cc1ccc(NC(=O)CN(C)C(=O)c2cccc(S(=O)(=O)NCc3ccco3)c2)cc1,/,/,/,/,/,6
CCc1nc2ccc(C(=O)NCCCN(C)C)cn2c1N(C)CCCc1ccccc1,/,/,/,/,/,-15
O=C1OC2(CCCCC2)OC(=O)C1=CNc1ccc2c(c1)OCO2,1.4,1,0.9,18,7,-8
CN(Cc1cnc2nc(N)nc(N)c2n1)c1ccc(C(=O)NC(CCC(=O)O)C(=O)O)cc1C(F)(F)F (stereo unspecified),/,/,/,/,/,82*
O=C(Oc1c(CN2CCOCC2)cc(Cl)c2cccnc12)c1ccc(F)cc1,7.6*,-37,1.1,35,-5,55*
SMILES,NF-kB expr up,APP 5'UTR act,FLuc stim CS,PPC-1+TRAIL kill,FLuc inhib CS,TRAIL sens C8
CCOC(=O)c1ccc(NC(=O)c2nc[nH]c2C(=O)NCCCCNC(=O)c2[nH]cnc2C(=O)Nc2ccc(C(=O)OCC)cc2)cc1,/,/,/,/,/,46
CN(c1cccc(NC(=O)COc2ccc(Cl)cc2Cl)c1)S(C)(=O)=O,1.3,40,0.3,36,69*,57*
O=C(O)c1cccc(N/N=C/c2cn(-c3ccccc3)nc2-c2cccs2)c1,1.2,86,0.5,4,54*,21
O=[N+]([O-])c1ccccc1-c1nc(-c2ccc(Br)o2)no1,0.99,160*,0.8,5,20,15
Clc1ccc(Nc2nc(C3CC3)cs2)cc1,5.1*,180*,0.9,12,14,-9
CC(C)c1onc(C(=O)N2CCN(c3ccc(F)cc3)CC2)c1[N+](=O)[O-],/,/,/,/,/,65*
Oc1ccc(-c2csc(Nc3ncccn3)n2)cc1,9.1*,173*,0.4,38,56*,29
O=C(Nc1ccccn1)c1ccc(-c2ccccc2)cc1,/,/,/,/,/,82*
COc1ccc(-c2cc(=O)c3cc(C)ccc3[nH]2)cc1,6.5*,99,0.2,40,82*,73*
S=c1nc(C2CC2)n(-c2ccccc2)[nH]1,/,/,/,8,/,-3
C(=C\c1ccco1)/c1nc2ccccc2[nH]1,5*,136*,0.2,16,83*,51*
Cc1ccc(C(=O)NCCn2c(N)c(C#N)c3nc4ccccc4nc32)cc1,1,4,1.1,73*,-8,-8
CCCNC(=S)N1CC2(C)CN(C(=O)C(=O)OC)CC(C)(C1)C2=O,0.97,7,0.9,12,6,5
CC1CN(Cc2ccccc2)C(=O)N(c2ccccc2)C1=O (stereo unspecified),/,/,/,/,/,-22
Cc1ccc(-c2csc(N/N=C/c3ccco3)n2)cc1,2.9,25,1,14,-2,1
CCCCCc1ccc(OCCCC[n+]2ccccc2)c(CCCCC)c1,0.99,6,1,24,-4,79*
CC(NCCCSc1ccccc1)C(O)c1ccc(O)cc1 (stereo unspecified),/,/,/,/,/,19
Cc1cc(/C=N/NC(=O)c2ccncc2)c(C)n1-c1ccccc1,1,17,0.3,20,70*,14
COc1ccc(CNC(=O)[C@@H](NC(=O)C2CCN(C(=O)[C@@H](N)CCSC)CC2)C(C)C)cc1,/,/,/,/,/,-10
COc1ccc(OC)cc1,/,/,/,/,/,-9
Cc1c(C(=O)NCc2cccs2)sc(=O)n1Cc1ccc(S(C)(=O)=O)cc1,/,/,/,/,/,-14
Cc1cc(C)cc(-n2c(C)cc(/C=N\NC(=O)COc3cccc4cccnc34)c2C)c1,0.49,16,1.1,3,-8,-1
O=C(COC(=O)c1ccc(Cl)c([N+](=O)[O-])c1)NC1CCCC1,/,/,/,/,/,1
Cc1ccc(C)c(C(=O)COC(=O)c2cccc(N3C(=O)c4c(C)nc5ccccc5c4C3=O)c2)c1,0.42,141*,0.4,65*,60*,57*
O=C1Nc2ccccc2N(C(=O)c2ccc(-c3ccccc3)cc2)C1c1nc2ccccc2[nH]1 (stereo unspecified),/,/,/,/,/,74*
SMILES,NF-kB expr up,APP 5'UTR act,FLuc stim CS,PPC-1+TRAIL kill,FLuc inhib CS,TRAIL sens C8
CC(C)(C)OC(=O)NCCCCCNC(=O)c1[nH]cnc1C(=O)Nc1cc(Br)ccc1F,/,/,/,/,/,58*
CC(=O)Nc1ccc2nc(-c3ccccc3)cn2c1,7.6*,170*,0.3,47,70*,54*
Brc1ccc(-c2noc(-c3ccccn3)n2)o1,/,/,/,/,/,30
CCCc1c(C(=O)N/N=C/C(C)=C/c2ccccc2)nnn1-c1nonc1N,/,/,/,/,/,26
CCOC(=O)c1c(CSC(=N)N)n(-c2ccc(C)cc2)c2cc(Br)c(OC(C)=O)cc12,1.8,5,1.1,18,-9,93*
c1cn2c(NC3CCCC3)c(-c3ccc(N4CCOCC4)cc3)nc2cn1,1.2,16,0.2,42,81*,-21
O=S1(=O)N[C@@H](Cc2ccccc2)COc2cc(Br)ccc21,/,/,/,/,/,-4
